The first series concerns Rattus norvegicus. The series can be described thus: Antihypertensive activity in Norwegian albino rat assessed as inhibition of DOCA salt-induced diastolic blood pressure at 10 mg/kg, po after 120 mins by invasive carotid artery cannulation method. It is filed as functional. Conditions: 2 h. The gist of the method: (§1)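 Male rats (200–250 g), uninephrectomized and given DOCA s.c. (30–50 mg/kg/week) with 1% NaCl drinking water. Anesthetized with pentobarbital (35 mg/kg i.p.); left carotid artery cannulated and exteriorized. After recovery and a baseline reading, compound given orally by feeding needle. Diastolic pressure recorded via transducer at 15, 30, 60, 120 and 180 min. Mean ± S.E.M.; repeated-measures ANOVA.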
In general, inhibition in vivo refers to the change of the read-out against control, counted positive when it falls. For the molecule `CCOC(=O)C1=C(C)NC(OC)N(CC(=O)c2ccc(Cl)cc2)C1c1ccc(OC)cc1` (stereo unspecified), the inhibition in vivo at 10 mg/kg stood at 30.1%.

A further series relates to Rattus norvegicus. The series can be described thus: Antihypertensive activity in Norwegian albino rat assessed as inhibition of DOCA salt-induced diastolic blood pressure at 10 mg/kg, po after 180 mins by invasive carotid artery cannulation method. In kind it is functional. Conditions: 3 h. The method in brief: as §1
Regarding `CCOC(=O)C1=C(C)NC(OC)N(CC(=O)c2ccc(Cl)cc2)C1c1ccc(OC)cc1` (stereo unspecified), the inhibition in vivo at 10 mg/kg was 37.9%.

A further series relates to Rattus norvegicus. The series can be described thus: Antihypertensive activity in Norwegian albino rat assessed as inhibition of DOCA salt-induced diastolic blood pressure at 10 mg/kg, po after 240 mins by invasive carotid artery cannulation method. In kind it is functional. The settings on record: 4 h.
`CCOC(=O)C1=C(C)NC(OC)N(CC(=O)c2ccc(Cl)cc2)C1c1ccc(OC)cc1` (stereo unspecified): the inhibition in vivo at 10 mg/kg came out at 47.7%.

In another series the test system is Rattus norvegicus. The series can be described thus: Antiinflammatory activity in Norwegian albino rat assessed as inhibition of carrageenan-induced paw edema at 100 mg/kg, po after administered 60 mins prior to carrageenan-challenge measured after 1 hr. In kind it is functional.
Conditions: not given
The gist of the method: (§2)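 Compound given orally as 100 mg/kg suspension in 0.5% CMC. 60 min later, carrageenan injected sub-plantar into the left hind paw. Paw volume measured within 30 s of injection, then at 1–5 h. % inhibition = [1−(Dt/Dc)]×100, where Dt and Dc are mean relative paw-volume changes in test and control. ANOVA.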
Background: Carrageenan injected into the paw causes an acute inflammation.
For the molecule `CCOC(=O)C1=C(C)NC(OC)N(CC(=O)c2ccc(Cl)cc2)C1c1ccc(OC)cc1` (stereo unspecified), the inhibition in vivo at 100 mg/kg turned out to be 37.8%.

The next series concerns Rattus norvegicus. Put plainly: Antiinflammatory activity in Norwegian albino rat assessed as inhibition of carrageenan-induced paw edema at 100 mg/kg, po after administered 60 mins prior to carrageenan-challenge measured after 3 hrs. In kind it is functional.
Conditions: not given
The method in brief:
as §2
For `CCOC(=O)C1=C(C)NC(OC)N(CC(=O)c2ccc(Cl)cc2)C1c1ccc(OC)cc1` (stereo unspecified), the inhibition in vivo at 100 mg/kg is 39.5%.

A further series has as its system Rattus norvegicus. Put plainly: Antiinflammatory activity in Norwegian albino rat assessed as inhibition of carrageenan-induced paw edema at 100 mg/kg, po after administered 60 mins prior to carrageenan-challenge measured after 5 hrs. In kind it is functional.
Conditions: not given
The gist of the method:
as §2
On to `CCOC(=O)C1=C(C)NC(OC)N(CC(=O)c2ccc(Cl)cc2)C1c1ccc(OC)cc1` (stereo unspecified), for which the inhibition in vivo at 100 mg/kg is 42%.

A further series has as its system Mus musculus. Put plainly: Analgesic activity against acetic acid-induced writhing in Swiss albino mouse assessed as protection at 20 mg/kg, po. It is filed as functional.
Conditions: not given
The gist of the method:
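Swiss albino mice (25–30 g), six per group, habituated 30 min individually in the test cage. Compound in 1% CMC given p.o. at 20 mg/kg. 1 h later, acetic acid injected i.p.; writhes (arching of back, body elongation, hind-limb extension) counted 5–15 min after injection. % inhibition = (n−n′)/n×100, where n and n′ are mean writhes in control and test.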
A general note: An intraperitoneal irritant provokes the stretching counted in writhing tests.
In the case of `CCOC(=O)C1=C(C)NC(OC)N(CC(=O)c2ccc(Cl)cc2)C1c1ccc(OC)cc1` (stereo unspecified), the Activity was determined as 49.56%.

Another series has as its system Rattus norvegicus. Put plainly: Gastrointestinal toxicity in albino rat assessed as ulcerogenic index at 50 mg/kg, po. In kind it is organism-based. Conditions: in vivo. Also on record: dose 50 mg/kg, route oral. The gist of the method:
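Albino rats (150–200 g), six per group, food but not water withheld 24 h. Compound given p.o. at 50 mg/kg; controls received 1% methyl cellulose. Rats fed 17 h, then killed; stomach opened along greater curvature and examined under 4× magnifier. Lesions scored as large (>2 mm), small (1–2 mm) or punctiform (<1 mm). Severity index = treated mean score minus control mean score.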
In the case of `CCOC(=O)C1=C(C)NC(OC)N(CC(=O)c2ccc(Cl)cc2)C1c1ccc(OC)cc1` (stereo unspecified), the UI turned out to be 0.45.

For a further series, the system named is Rattus norvegicus. The series can be described thus: Antihypertensive activity in Norwegian albino rat assessed as inhibition of DOCA salt-induced systolic blood pressure at 10 mg/kg, po after 420 mins by non-invasive tail-cuff method. In kind it is functional. The settings on record: Artery, 7 h. The gist of the method: (§3)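 Male rats (200–250 g), uninephrectomized under pentobarbital (50 mg/kg i.p.); one week later DOCA s.c. 30–50 mg/kg/week, with 1% w/v NaCl in drinking water. Groups of six, trained in restrainer, tail warmed at 33–34 °C. Compound in 0.5% CMC, 10 mg/kg orally. Systolic pressure read by tail-cuff before dosing and from 1 h after; three readings averaged. ANOVA.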
Turning to `CCOC(=O)C1=C(C)NC(OC)N(CC(=O)c2ccc(Cl)cc2)C1c1ccc(OC)cc1` (stereo unspecified), the inhibition in vivo at 10 mg/kg was 49.4%.

For another series, the system named is Rattus norvegicus. Put plainly: Antihypertensive activity in Norwegian albino rat assessed as inhibition of DOCA salt-induced systolic blood pressure at 10 mg/kg, po after 15 mins by non-invasive tail-cuff method. The settings on record: Artery, 0.25 h. In kind it is functional.
As to `CCOC(=O)C1=C(C)NC(OC)N(CC(=O)c2ccc(Cl)cc2)C1c1ccc(OC)cc1` (stereo unspecified), the inhibition in vivo at 10 mg/kg worked out at 1.57%.

Another series relates to Rattus norvegicus. Put plainly: Antihypertensive activity in Norwegian albino rat assessed as inhibition of DOCA salt-induced systolic blood pressure at 10 mg/kg, po after 30 mins by non-invasive tail-cuff method. In kind it is functional. Conditions: Artery, 0.5 h.
Consider `CCOC(=O)C1=C(C)NC(OC)N(CC(=O)c2ccc(Cl)cc2)C1c1ccc(OC)cc1` (stereo unspecified), for which the inhibition in vivo at 10 mg/kg amounted to 6.58%.

The subject of a further series is Rattus norvegicus. Put plainly: Antihypertensive activity in Norwegian albino rat assessed as inhibition of DOCA salt-induced systolic blood pressure at 10 mg/kg, po after 60 mins by non-invasive tail-cuff method. It is filed as functional. The settings on record: Artery, 1 h. The method in brief:
as §3
With `CCOC(=O)C1=C(C)NC(OC)N(CC(=O)c2ccc(Cl)cc2)C1c1ccc(OC)cc1` (stereo unspecified), the inhibition in vivo at 10 mg/kg was 18.2%.

The next series has as its system Rattus norvegicus. The series can be described thus: Antihypertensive activity in Norwegian albino rat assessed as inhibition of DOCA salt-induced systolic blood pressure at 10 mg/kg, po after 120 mins by non-invasive tail-cuff method. It is filed as functional. Conditions: Artery, 2 h. The gist of the method:
as §3
As for `CCOC(=O)C1=C(C)NC(OC)N(CC(=O)c2ccc(Cl)cc2)C1c1ccc(OC)cc1` (stereo unspecified), the inhibition in vivo at 10 mg/kg turned out to be 23.8%.

The subject of another series is Rattus norvegicus. The series can be described thus: Antihypertensive activity in Norwegian albino rat assessed as inhibition of DOCA salt-induced systolic blood pressure at 10 mg/kg, po after 180 mins by non-invasive tail-cuff method. In kind it is functional. Conditions: Artery, 3 h. The gist of the method: as §3
Turning to `CCOC(=O)C1=C(C)NC(OC)N(CC(=O)c2ccc(Cl)cc2)C1c1ccc(OC)cc1` (stereo unspecified), the inhibition in vivo at 10 mg/kg was found to be 28%.

A further series deals with Rattus norvegicus. Put plainly: Antihypertensive activity in Norwegian albino rat assessed as inhibition of DOCA salt-induced systolic blood pressure at 10 mg/kg, po after 240 mins by non-invasive tail-cuff method. The settings on record: Artery, 4 h. In kind it is functional. The method in brief:
as §3
Consider `CCOC(=O)C1=C(C)NC(OC)N(CC(=O)c2ccc(Cl)cc2)C1c1ccc(OC)cc1` (stereo unspecified), for which the inhibition in vivo at 10 mg/kg was determined as 36%.

The next series concerns Rattus norvegicus. The series can be described thus: Antihypertensive activity in Norwegian albino rat assessed as inhibition of DOCA salt-induced systolic blood pressure at 10 mg/kg, po after 300 mins by non-invasive tail-cuff method. It is filed as functional. The settings on record: Artery, 5 h. The method in brief:
as §3
In the case of `CCOC(=O)C1=C(C)NC(OC)N(CC(=O)c2ccc(Cl)cc2)C1c1ccc(OC)cc1` (stereo unspecified), the inhibition in vivo at 10 mg/kg was 41.4%.

For another series, the system named is Rattus norvegicus. The series can be described thus: Antihypertensive activity in Norwegian albino rat assessed as inhibition of DOCA salt-induced systolic blood pressure at 10 mg/kg, po after 360 mins by non-invasive tail-cuff method. In kind it is functional. The settings on record: Artery, 6 h. The gist of the method:
as §3
As to `CCOC(=O)C1=C(C)NC(OC)N(CC(=O)c2ccc(Cl)cc2)C1c1ccc(OC)cc1` (stereo unspecified), the inhibition in vivo at 10 mg/kg was found to be 42.9%.

The subject of the next series is Rattus norvegicus. Put plainly: Antihypertensive activity in Norwegian albino rat assessed as inhibition of DOCA salt-induced systolic blood pressure at 10 mg/kg, po after 480 mins by non-invasive tail-cuff method. In kind it is functional. Conditions: Artery, 8 h. The method in brief:
as §3
On to `CCOC(=O)C1=C(C)NC(OC)N(CC(=O)c2ccc(Cl)cc2)C1c1ccc(OC)cc1` (stereo unspecified), for which the inhibition in vivo at 10 mg/kg was 51.9%.

The subject of the next series is Rattus norvegicus. Put plainly: Antihypertensive activity in Norwegian albino rat assessed as inhibition of DOCA salt-induced diastolic blood pressure at 10 mg/kg, po after 15 mins by invasive carotid artery cannulation method. It is filed as functional. The settings on record: 0.25 h. The method in brief: as §1
Turning to `CCOC(=O)C1=C(C)NC(OC)N(CC(=O)c2ccc(Cl)cc2)C1c1ccc(OC)cc1` (stereo unspecified), the inhibition in vivo at 10 mg/kg is 1.79%.

A further series deals with Rattus norvegicus. Put plainly: Antihypertensive activity in Norwegian albino rat assessed as inhibition of DOCA salt-induced diastolic blood pressure at 10 mg/kg, po after 30 mins by invasive carotid artery cannulation method. In kind it is functional. Conditions: 0.5 h. The method in brief:
as §1
Take `CCOC(=O)C1=C(C)NC(OC)N(CC(=O)c2ccc(Cl)cc2)C1c1ccc(OC)cc1` (stereo unspecified): the inhibition in vivo at 10 mg/kg came out at 10.1%.

In another series the test system is Rattus norvegicus. The series can be described thus: Antihypertensive activity in Norwegian albino rat assessed as inhibition of DOCA salt-induced diastolic blood pressure at 10 mg/kg, po after 60 mins by invasive carotid artery cannulation method. In kind it is functional. The settings on record: 1 h. The gist of the method: as §1
Regarding `CCOC(=O)C1=C(C)NC(OC)N(CC(=O)c2ccc(Cl)cc2)C1c1ccc(OC)cc1` (stereo unspecified), the inhibition in vivo at 10 mg/kg was determined as 23.5%.

The values above are taken from ChEMBL document CHEMBL1153580, “Synthesis and pharmacological investigation of 3-(substituted 1-phenylethanone)-4-(substituted phenyl)-1, 2, 3, 4-tetrahydropyrimidine-5-carboxylates” (Eur J Med Chem, 2009).
